Assay results as given in ChEMBL document CHEMBL3232963, “Discovery of a potent and selective α3β4 nicotinic acetylcholine receptor antagonist from an α-conotoxin synthetic combinatorial library” (J Med Chem, 2014).
Numbered stars: 1 amine (or outer) side, 2 acyl side, 3 side chain; on linkers, the order of the positions; unused ones are H or OH. Bridge positions count the residues as written; N and C are the ends. Square brackets hold non-standard residues; d marks the D form. Peptide text beside a SMILES is read from it. X1 = O=C([C@H](CC1C=Nc2ccccc21)N[*:1])[*:2]; Nle = CCCC[C@H](N)C(=O)O; Nva = CCC[C@H](N)C(=O)O; Abu = CC[C@H](N)C(=O)O

Target: Neuronal acetylcholine receptor; alpha3/beta4 (Rattus norvegicus) (UniProt P04757+P12392)
Assay: Antagonist activity at rat alpha3beta4 nAChR expressed in HEK293 cells assessed as inhibition of epibatadine-induced effect at 10 uM after 30 mins by fluorescent membrane potential assay relative to mecamylamine
Assay type: cell-based
In short: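 Rat α3β4 nAChR stably expressed in HEK293 cells; crude, SPE-desalted individual peptides tested at 10 μM in HBSS with membrane potential blue dye, 30 min at 37 °C. Fluorescence change read after epibatidine (0.1 μM). Percent inhibition set against 10 μM mecamylamine taken as 100%.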

| SMILES | inhibition [%] |
| --- | --- |
| CCCC[C@@H]1NC(=O)[C@H](CO)NC(=O)[C@@H]2CSSC[C@@H](C(=O)O)NC(=O)[C@@H]3CCCN3C(=O)[C@H](CCC)NC(=O)[C@H](CC)NC(=O)[C@H](Cc3ccccc3)NC(=O)[C@H](CSSC[C@H](NC(=O)CN)C(=O)N2)NC(=O)[C@H](CC)NC(=O)[C@@H]2CCCN2C1=O (H-GCCS[Nle]P[Abu]CF[Abu][Nva]PC-OH; disulfide 2-8, 3-13) | 40.3 |
| CCCC[C@@H]1NC(=O)[C@H](CO)NC(=O)[C@@H]2CSSC[C@@H](C(=O)O)NC(=O)[C@H](Cc3ccc(O)cc3)NC(=O)[C@H](CCC)NC(=O)[C@H](CC)NC(=O)[C@H]([C@H](C)CC)NC(=O)[C@H](CSSC[C@H](NC(=O)CN)C(=O)N2)NC(=O)[C@H](CC)NC(=O)[C@@H]2CCCN2C1=O | 59.4 |
| CCCC[C@@H]1NC(=O)[C@H](CO)NC(=O)[C@@H]2CSSC[C@@H](C(=O)O)NC(=O)[C@@H]3CCCN3C(=O)[C@H](CCC)NC(=O)[C@H](Cc3c[nH]c4ccccc34)NC(=O)[C@H]([C@H](C)CC)NC(=O)[C@H](CSSC[C@H](NC(=O)CN)C(=O)N2)NC(=O)[C@H](CC)NC(=O)[C@@H]2CCCN2C1=O | 44.8 |
| CCC[C@@H]1NC(=O)[C@H](CC)NC(=O)[C@H]([C@H](C)CC)NC(=O)[C@@H]2CSSC[C@H](NC(=O)CN)C(=O)N[C@@H](CSSC[C@@H](C(=O)O)NC(=O)[C@H](Cc3ccc(O)cc3)NC1=O)C(=O)N[C@@H](CO)C(=O)N[C@@H](Cc1cnc[nH]1)C(=O)N1CCC[C@H]1C(=O)N1CCC[C@H]1C(=O)N2 | 62.3 |
| CCCC[C@@H]1NC(=O)[C@H](CC)NC(=O)[C@H](Cc2ccccc2)NC(=O)[C@@H]2CSSC[C@H](NC(=O)CN)C(=O)N[C@@H](CSSC[C@@H](C(=O)O)NC(=O)[C@@H]3CCCN3C1=O)C(=O)N[C@@H](CO)C(=O)N[C@@H](Cc1cnc[nH]1)C(=O)N1CCC[C@H]1C(=O)N[C@@H](CC)C(=O)N2 (H-GCCSHP[Abu]CF[Abu][Nle]PC-OH; disulfide 2-8, 3-13) | 35.5 |
| CCCC[C@@H]1NC(=O)[C@H](CC)NC(=O)[C@H]([C@H](C)CC)NC(=O)[C@@H]2CSSC[C@H](NC(=O)CN)C(=O)N[C@@H](CSSC[C@@H](C(=O)O)NC(=O)[C@@H]3CCCN3C1=O)C(=O)N[C@@H](CO)C(=O)N[C@@H](Cc1cnc[nH]1)C(=O)N1CCC[C@H]1C(=O)N1CCC[C@H]1C(=O)N2 | 38.1 |
| CCCC[C@@H]1NC(=O)[C@H](Cc2c[nH]c3ccccc23)NC(=O)[C@H](Cc2ccccc2)NC(=O)[C@@H]2CSSC[C@H](NC(=O)CN)C(=O)N[C@@H](CSSC[C@@H](C(=O)O)NC(=O)[C@@H]3CCCN3C1=O)C(=O)N[C@@H](CO)C(=O)N[C@@H](Cc1cnc[nH]1)C(=O)N1CCC[C@H]1C(=O)N1CCC[C@H]1C(=O)N2 (H-GCCSHPPCFW[Nle]PC-OH; disulfide 2-8, 3-13) | 15.3 |
| CCCC[C@@H]1NC(=O)[C@H](CO)NC(=O)[C@@H]2CSSC[C@@H](C(=O)O)NC(=O)[C@H](Cc3ccc(O)cc3)NC(=O)[C@H](CCC)NC(=O)[C@H](CC)NC(=O)[C@H]([C@H](C)CC)NC(=O)[C@H](CSSC[C@H](NC(=O)CN)C(=O)N2)NC(=O)[C@@H]2CCCN2C(=O)[C@@H]2CCCN2C1=O | 50.9 |
| CCCC[C@@H]1NC(=O)[C@H](CC2C=Nc3ccccc32)NC(=O)[C@H](Cc2ccccc2)NC(=O)[C@@H]2CSSC[C@H](NC(=O)CN)C(=O)N[C@@H](CSSC[C@@H](C(=O)O)NC(=O)[C@@H]3CCCN3C1=O)C(=O)N[C@@H](CO)C(=O)N[C@@H](Cc1cnc[nH]1)C(=O)N1CCC[C@H]1C(=O)N[C@@H](CC)C(=O)N2 (stereo not given in full) (H-GCCSHP[Abu]CF[X1][Nle]PC-OH; disulfide 2-8, 3-13) | 22.3 |
| CCCC[C@@H]1NC(=O)[C@H](CC2C=Nc3ccccc32)NC(=O)[C@H]([C@H](C)CC)NC(=O)[C@@H]2CSSC[C@H](NC(=O)CN)C(=O)N[C@@H](CSSC[C@@H](C(=O)O)NC(=O)[C@@H]3CCCN3C1=O)C(=O)N[C@@H](CO)C(=O)N[C@@H](Cc1cnc[nH]1)C(=O)N1CCC[C@H]1C(=O)N[C@@H](CC)C(=O)N2 (stereo not given in full) | 15.4 |
| CCCC[C@@H]1NC(=O)[C@H](Cc2c[nH]c3ccccc23)NC(=O)[C@H]([C@H](C)CC)NC(=O)[C@@H]2CSSC[C@H](NC(=O)CN)C(=O)N[C@@H](CSSC[C@@H](C(=O)O)NC(=O)[C@H](Cc3ccc(O)cc3)NC1=O)C(=O)N[C@@H](CO)C(=O)N[C@@H](CCCC)C(=O)N1CCC[C@H]1C(=O)N[C@@H](CC)C(=O)N2 | 68.6 |
| CCC[C@@H]1NC(=O)[C@H](CC)NC(=O)[C@H](Cc2ccccc2)NC(=O)[C@@H]2CSSC[C@H](NC(=O)CN)C(=O)N[C@@H](CSSC[C@@H](C(=O)O)NC(=O)[C@@H]3CCCN3C1=O)C(=O)N[C@@H](CO)C(=O)N[C@@H](Cc1cnc[nH]1)C(=O)N1CCC[C@H]1C(=O)N[C@@H](CC)C(=O)N2 (H-GCCSHP[Abu]CF[Abu][Nva]PC-OH; disulfide 2-8, 3-13) | 47 |
| CCC[C@@H]1NC(=O)[C@H](Cc2c[nH]c3ccccc23)NC(=O)[C@H]([C@H](C)CC)NC(=O)[C@@H]2CSSC[C@H](NC(=O)CN)C(=O)N[C@@H](CSSC[C@@H](C(=O)O)NC(=O)[C@@H]3CCCN3C1=O)C(=O)N[C@@H](CO)C(=O)N[C@@H](Cc1cnc[nH]1)C(=O)N1CCC[C@H]1C(=O)N[C@@H](CC)C(=O)N2 | 38.7 |
| CCCC[C@@H]1NC(=O)[C@H](CC)NC(=O)[C@H]([C@H](C)CC)NC(=O)[C@@H]2CSSC[C@H](NC(=O)CN)C(=O)N[C@@H](CSSC[C@@H](C(=O)O)NC(=O)[C@H](Cc3ccc(O)cc3)NC1=O)C(=O)N[C@@H](CO)C(=O)N[C@@H](CCCC)C(=O)N1CCC[C@H]1C(=O)N1CCC[C@H]1C(=O)N2 | 63.8 |
| CCCC[C@@H]1NC(=O)[C@H](CC)NC(=O)[C@H](Cc2ccccc2)NC(=O)[C@@H]2CSSC[C@H](NC(=O)CN)C(=O)N[C@@H](CSSC[C@@H](C(=O)O)NC(=O)[C@@H]3CCCN3C1=O)C(=O)N[C@@H](CO)C(=O)N[C@@H](CCCC)C(=O)N1CCC[C@H]1C(=O)N[C@@H](CC)C(=O)N2 (H-GCCS[Nle]P[Abu]CF[Abu][Nle]PC-OH; disulfide 2-8, 3-13) | 36.6 |
| CCCC[C@@H]1NC(=O)[C@H](Cc2c[nH]c3ccccc23)NC(=O)[C@H]([C@H](C)CC)NC(=O)[C@@H]2CSSC[C@H](NC(=O)CN)C(=O)N[C@@H](CSSC[C@@H](C(=O)O)NC(=O)[C@H](Cc3ccc(O)cc3)NC1=O)C(=O)N[C@@H](CO)C(=O)N[C@@H](CCCC)C(=O)N1CCC[C@H]1C(=O)N1CCC[C@H]1C(=O)N2 | 51.8 |
| CCCC[C@@H]1NC(=O)[C@H](Cc2c[nH]c3ccccc23)NC(=O)[C@H]([C@H](C)CC)NC(=O)[C@@H]2CSSC[C@H](NC(=O)CN)C(=O)N[C@@H](CSSC[C@@H](C(=O)O)NC(=O)[C@@H]3CCCN3C1=O)C(=O)N[C@@H](CO)C(=O)N[C@@H](Cc1cnc[nH]1)C(=O)N1CCC[C@H]1C(=O)N1CCC[C@H]1C(=O)N2 | 10.1 |
| CCCC[C@@H]1NC(=O)[C@H](CC)NC(=O)[C@H](Cc2ccccc2)NC(=O)[C@@H]2CSSC[C@H](NC(=O)CN)C(=O)N[C@@H](CSSC[C@@H](C(=O)O)NC(=O)[C@@H]3CCCN3C1=O)C(=O)N[C@@H](CO)C(=O)N[C@@H](CCCC)C(=O)N1CCC[C@H]1C(=O)N1CCC[C@H]1C(=O)N2 (H-GCCS[Nle]PPCF[Abu][Nle]PC-OH; disulfide 2-8, 3-13) | 54.6 |
| CCCC[C@@H]1NC(=O)[C@H](CC2C=Nc3ccccc32)NC(=O)[C@H]([C@H](C)CC)NC(=O)[C@@H]2CSSC[C@H](NC(=O)CN)C(=O)N[C@@H](CSSC[C@@H](C(=O)O)NC(=O)[C@@H]3CCCN3C1=O)C(=O)N[C@@H](CO)C(=O)N[C@@H](CCCC)C(=O)N1CCC[C@H]1C(=O)N[C@@H](CC)C(=O)N2 (stereo not given in full) | 51.4 |
| CCCC[C@@H]1NC(=O)[C@H](CC)NC(=O)[C@H]([C@H](C)CC)NC(=O)[C@@H]2CSSC[C@H](NC(=O)CN)C(=O)N[C@@H](CSSC[C@@H](C(=O)O)NC(=O)[C@@H]3CCCN3C1=O)C(=O)N[C@@H](CO)C(=O)N[C@@H](Cc1cnc[nH]1)C(=O)N1CCC[C@H]1C(=O)N[C@@H](CC)C(=O)N2 | 36.2 |
| CCCC[C@@H]1NC(=O)[C@H](CO)NC(=O)[C@@H]2CSSC[C@@H](C(=O)O)NC(=O)[C@@H]3CCCN3C(=O)[C@H](CCC)NC(=O)[C@H](Cc3c[nH]c4ccccc34)NC(=O)[C@H](Cc3ccccc3)NC(=O)[C@H](CSSC[C@H](NC(=O)CN)C(=O)N2)NC(=O)[C@@H]2CCCN2C(=O)[C@@H]2CCCN2C1=O (H-GCCS[Nle]PPCFW[Nva]PC-OH; disulfide 2-8, 3-13) | 37.1 |
| CCCC[C@@H]1NC(=O)[C@H](CC)NC(=O)[C@H]([C@H](C)CC)NC(=O)[C@@H]2CSSC[C@H](NC(=O)CN)C(=O)N[C@@H](CSSC[C@@H](C(=O)O)NC(=O)[C@@H]3CCCN3C1=O)C(=O)N[C@@H](CO)C(=O)N[C@@H](CCCC)C(=O)N1CCC[C@H]1C(=O)N[C@@H](CC)C(=O)N2 | 42.9 |
| CCCC[C@@H]1NC(=O)[C@H](CO)NC(=O)[C@@H]2CSSC[C@@H](C(=O)O)NC(=O)[C@@H]3CCCN3C(=O)[C@H](CCC)NC(=O)[C@H](CC)NC(=O)[C@H]([C@H](C)CC)NC(=O)[C@H](CSSC[C@H](NC(=O)CN)C(=O)N2)NC(=O)[C@@H]2CCCN2C(=O)[C@@H]2CCCN2C1=O | 45.7 |
| CCC[C@@H]1NC(=O)[C@H](Cc2c[nH]c3ccccc23)NC(=O)[C@H]([C@H](C)CC)NC(=O)[C@@H]2CSSC[C@H](NC(=O)CN)C(=O)N[C@@H](CSSC[C@@H](C(=O)O)NC(=O)[C@H](Cc3ccc(O)cc3)NC1=O)C(=O)N[C@@H](CO)C(=O)N[C@@H](Cc1cnc[nH]1)C(=O)N1CCC[C@H]1C(=O)N1CCC[C@H]1C(=O)N2 | 56.5 |
| CCCC[C@@H]1NC(=O)[C@H](CO)NC(=O)[C@@H]2CSSC[C@@H](C(=O)O)NC(=O)[C@@H]3CCCN3C(=O)[C@H](CCC)NC(=O)[C@H](Cc3c[nH]c4ccccc34)NC(=O)[C@H](Cc3ccccc3)NC(=O)[C@H](CSSC[C@H](NC(=O)CN)C(=O)N2)NC(=O)[C@H](CC)NC(=O)[C@@H]2CCCN2C1=O (H-GCCS[Nle]P[Abu]CFW[Nva]PC-OH; disulfide 2-8, 3-13) | 41.1 |
